Data published in ChEMBL document CHEMBL3588757, “Structure-based design, synthesis and biological testing of piperazine-linked bis-epipodophyllotoxin etoposide analogs” (Bioorg Med Chem, 2015).
Calls of active or inactive are those of the source. The rule behind the calls is not given here.

Assays:
[1] = tested on: K562; test: Cytotoxicity against human K562 cells assessed as cell growth inhibition after 72 hrs by MTS assay; type: functional, cell-based; settings: K562, 72 h
[2] = Cytotoxicity against etoposide-resistant human K/VP.5 cells assessed as cell growth inhibition after 72 hrs by MTS assay; type: functional, cell-based; settings: K/VP.5, 72 h
Procedure, shortened: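 K/VP.5 cells are a K562-derived subline, 26-fold etoposide-resistant, with decreased topoisomerase IIα mRNA and protein. Cells were grown in suspension in αMEM with 10% fetal calf serum. Drugs were given from DMSO stocks, with final DMSO typically 0.4% or less. Read-out was MTS absorbance after 72 h. Typically nine concentrations were run in duplicate on two days. IC50 came from a four-parameter logistic fit.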

[3] = tested on: K562; test: Relative resistance, ratio of IC50 for etoposide-resistant human K/VP.5 cells to IC50 for human K562 cells; type: functional
[4] = biological target: DNA topoisomerase 2-alpha (Homo sapiens) (UniProt P11388); test: Inhibition of full-length human recombinant topoisomerase 2-alpha-mediated decatenation activity of kDNA at >10 uM by ethidium bromide based gel-assay
[5] = biological target: DNA topoisomerase 2-alpha (Homo sapiens) (UniProt P11388); test: Inhibition of full-length human recombinant topoisomerase 2-alpha assessed as conversion of […] DNA at 100 uM by ethidium bromide based gel-assay
[6] = biological target: DNA topoisomerase 2-alpha (Homo sapiens) (UniProt P11388); test: Inhibition of full-length human recombinant topoisomerase 2-alpha mediated relaxation and cleavage of supercoiled pBR322 plasmid DNA to linear DNA by ethidium bromide staining based gel electrophoresis assay
Procedure, shortened: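 Recombinant full-length human topoisomerase IIα with supercoiled pBR322 DNA at 37 °C. Components mixed on ice before drug addition. Complexes trapped with SDS; products run on ethidium bromide gels. Linear DNA identified against a HindIII-linearized marker; repeated on three days.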

[7] = biological target: DNA topoisomerase 2-alpha (Homo sapiens) (UniProt P11388); test: Inhibition of full-length human recombinant topoisomerase 2-alpha-mediated decatenation activity of kDNA by ethidium bromide based gel-assay
[8] = tested on: K562; test: Induction of DNA double strand breaks in human K562 cells assessed as increase in gamma-H2AX level at 25 uM after 4 hrs by chemiluminescence analysis; type: functional, cell-based
Procedure, shortened: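 K562 cells (3.4 × 10^5/mL) exposed 4 h at 37 °C to 25 µM drug or DMSO. Lysed in Tris pH 6.7/SDS buffer; 50 µg protein on 14% SDS-PAGE, PVDF blot. Rabbit anti-γH2AX (1:1000, overnight), GAPDH loading control, HRP secondary. Chemiluminescence imaged by CCD.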

[9] = tested on: CHO; test: Induction of apoptosis in CHO cells assessed as increase in sub-G0/G1 cell population at 1 uM after 49 hrs by propidium iodide staining based flow cytometry; type: functional; settings: Cricetulus griseus
Procedure, shortened: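 CHO cells grown to confluence in α-MEM/10% FCS, serum-starved 48 h (0% FCS), then seeded at 2 × 10^5 cells/mL and repleted with 10% FCS. Continuously treated from repletion with 1 µM compound (10 µM etoposide, DMSO control) for various times. Propidium iodide DNA staining, flow cytometric phase distribution including sub-G0/G1.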

[10] = tested on: K562; test: Induction of apoptosis in human K562 cells assessed as decrease in proportion of viable cells at 1 uM after 24 to 48 hrs by annexin V-FITC/propidium iodide staining based two-color fluorescence flow cytometry; type: functional, cell-based
Procedure, shortened: (§1)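 K562 cells (1 × 10^6/mL), untreated or given 1 µM compound (10 µM etoposide control) at 37 °C for 24 h or 48 h. Annexin V-FITC plus propidium iodide two-colour flow cytometry. Cells are scored as viable, apoptotic-only (annexin+/PI−), apoptotic/necrotic (annexin+/PI+) or necrotic.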

[11] = tested on: K562; test: Induction of apoptosis in human K562 cells assessed as increase in proportion of apoptotic and apoptotic/necrotic cells at 1 uM after 24 to 48 hrs by annexin V-FITC/propidium iodide staining based two-color fluorescence flow cytometry; type: functional, cell-based; procedure, shortened: as §1
[12] = tested on: K562; test: Induction of apoptosis in human K562 cells assessed as increase in caspase 3/7 activity at 1 uM by luminescence analysis; type: functional, cell-based; settings: TDE = time-dependent effect
Procedure, shortened: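 K562 cells at 2 × 10^5 cells/mL treated with vehicle or 1 µM compound for 24 or 48 h. Lysates assayed with a luminogenic DEVD-aminoluciferin caspase-3/7 substrate and read by luminescence. Four wells (eight for control); unpaired t-test vs control; repeated on two days.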

[13] = tested on: CHO; test: Induction of apoptosis in CHO cells assessed as increase in sub-G0/G1 cell population at 10 uM after 49 hrs by propidium iodide staining based flow cytometry (Rvb <2%); type: functional, Cricetulus griseus
[14] = tested on: CHO; test: Induction of cell cycle arrest in CHO cells assessed as accumulation at G2/M phase at 10 uM after 21 hrs by propidium iodide staining based flow cytometry; type: functional; settings: Cricetulus griseus
[15] = tested on: K562; test: Induction of apoptosis in human K562 cells assessed as decrease in proportion of viable cells at 10 uM after 24 to 48 hrs by annexin V-FITC/propidium iodide staining based two-color fluorescence flow cytometry; type: functional, cell-based
[16] = tested on: K562; test: Induction of apoptosis in human K562 cells assessed as increase in proportion of apoptotic and apoptotic/necrotic cells at 10 uM after 24 to 48 hrs by annexin V-FITC/propidium iodide staining based two-color fluorescence flow cytometry; type: functional, cell-based
[17] = tested on: CHO; test: Induction of cell cycle arrest in CHO cells assessed as accumulation at G2/M phase at 1 uM by propidium iodide staining based flow cytometry; type: functional; settings: Cricetulus griseus

DNA topoisomerase 2-alpha (Homo sapiens), sequence (P11388 whole entry): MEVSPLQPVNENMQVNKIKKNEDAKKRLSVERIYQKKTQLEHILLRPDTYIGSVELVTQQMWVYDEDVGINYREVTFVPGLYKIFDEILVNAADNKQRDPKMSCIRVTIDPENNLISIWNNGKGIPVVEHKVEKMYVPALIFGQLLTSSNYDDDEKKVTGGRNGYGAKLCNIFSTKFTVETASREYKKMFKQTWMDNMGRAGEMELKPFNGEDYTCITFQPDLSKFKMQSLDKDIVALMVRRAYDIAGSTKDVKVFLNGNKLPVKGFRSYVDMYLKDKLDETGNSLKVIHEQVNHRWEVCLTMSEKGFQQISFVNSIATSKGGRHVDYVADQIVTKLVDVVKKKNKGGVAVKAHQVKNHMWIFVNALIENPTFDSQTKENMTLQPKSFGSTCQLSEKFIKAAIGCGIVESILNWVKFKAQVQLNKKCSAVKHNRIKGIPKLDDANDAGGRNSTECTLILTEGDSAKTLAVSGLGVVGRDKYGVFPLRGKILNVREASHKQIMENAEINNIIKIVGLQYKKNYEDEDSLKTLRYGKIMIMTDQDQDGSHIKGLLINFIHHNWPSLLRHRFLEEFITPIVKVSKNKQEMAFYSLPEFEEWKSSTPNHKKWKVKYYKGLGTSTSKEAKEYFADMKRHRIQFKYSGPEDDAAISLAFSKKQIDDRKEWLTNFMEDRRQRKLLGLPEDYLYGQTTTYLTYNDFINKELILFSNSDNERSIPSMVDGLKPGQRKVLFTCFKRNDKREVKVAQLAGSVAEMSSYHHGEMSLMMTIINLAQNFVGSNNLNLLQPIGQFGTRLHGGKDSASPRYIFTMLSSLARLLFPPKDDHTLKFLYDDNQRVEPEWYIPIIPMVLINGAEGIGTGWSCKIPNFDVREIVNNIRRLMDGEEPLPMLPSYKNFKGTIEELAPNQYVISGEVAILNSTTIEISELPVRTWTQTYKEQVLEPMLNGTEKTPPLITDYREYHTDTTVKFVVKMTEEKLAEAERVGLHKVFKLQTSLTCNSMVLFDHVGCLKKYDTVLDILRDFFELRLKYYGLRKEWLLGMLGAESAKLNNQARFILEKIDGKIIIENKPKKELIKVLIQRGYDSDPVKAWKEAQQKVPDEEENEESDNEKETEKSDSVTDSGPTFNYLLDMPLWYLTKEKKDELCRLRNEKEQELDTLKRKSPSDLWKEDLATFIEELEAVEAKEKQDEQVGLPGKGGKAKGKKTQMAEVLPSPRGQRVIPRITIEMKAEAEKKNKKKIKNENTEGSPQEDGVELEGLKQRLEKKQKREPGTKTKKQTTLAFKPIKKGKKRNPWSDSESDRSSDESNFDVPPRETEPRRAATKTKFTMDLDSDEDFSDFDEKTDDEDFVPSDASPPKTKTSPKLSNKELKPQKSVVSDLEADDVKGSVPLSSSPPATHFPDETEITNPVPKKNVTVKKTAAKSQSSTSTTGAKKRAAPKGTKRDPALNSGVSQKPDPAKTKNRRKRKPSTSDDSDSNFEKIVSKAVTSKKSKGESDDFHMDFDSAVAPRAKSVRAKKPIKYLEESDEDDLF

Compound | IC50 [1] [nM] | IC50 [2] [nM] | Ratio IC50 [3] | Inhibition of decatenation activity (qualitative) [4] | Inhibition (qualitative activity call) [5] | Effect on topoisomerase 2-alpha DNA cleavage (qualitative) [6] | inhibition [7] | Activity [8] | Activity [9] | Activity [10] | Activity [11] | Activity [12] | Activity [13] [%] | Activity [14] | Activity [15] | Activity [16] | Activity [17]
COc1cc([C@@H]2c3cc4c(cc3[C@@H](NC(=O)CN3CCN(CCCCCCCCCCCCN5CCN(CC(=O)N[C@@H]6c7cc8c(cc7[C@@H](c7cc(OC)c(O)c(OC)c7)[C@H]7C(=O)OC[C@@H]76)OCO8)CC5)CC3)[C@H]3COC(=O)[C@H]23)OCO4)cc(OC)c1O | 67 | 549 | 8.2 | Active | Active | Dose-dependent effect | – | – | – | – | – | – | – | – | – | – | –
COc1cc([C@@H]2c3cc4c(cc3[C@@H](NC(=O)CN3CCN(CCCN5CCNCC5)CC3)[C@H]3COC(=O)[C@H]23)OCO4)cc(OC)c1O | 1270 | 13300 | 10.5 | – | – | Dose-dependent effect | Active | Active | – | – | – | – | – | – | – | – | –
COc1cc([C@@H]2c3cc4c(cc3[C@@H](NC(=O)CN3CCN(CCCCCCCCCCN5CCNCC5)CC3)[C@H]3COC(=O)[C@H]23)OCO4)cc(OC)c1O | 26 | 156 | 6 | Active | – | Dose-dependent effect | – | Active | Active | Active | Active | tde | – | – | – | – | –
COc1cc([C@@H]2c3cc4c(cc3[C@@H](NC(=O)CN3CCN(CCCCCCCCN5CCNCC5)CC3)[C@H]3COC(=O)[C@H]23)OCO4)cc(OC)c1O | 103 | 556 | 5.4 | Active | – | Dose-dependent effect | – | Active | – | – | – | – | – | – | – | – | –
COc1cc([C@@H]2c3cc4c(cc3[C@@H](O[C@@H]3O[C@@H]5CO[C@@H](C)O[C@H]5[C@H](O)[C@H]3O)[C@H]3COC(=O)[C@H]23)OCO4)cc(OC)c1O [ETOPOSIDE] | 163 | 2500 | 15.4 | Active | Active | Dose-dependent effect | – | Active | – | – | – | – | 39 | Active | Active | Active | –
COc1cc([C@@H]2c3cc4c(cc3[C@@H](NC(=O)CN3CCN(CCCCCCCCN5CCN(CC(=O)N[C@@H]6c7cc8c(cc7[C@@H](c7cc(OC)c(O)c(OC)c7)[C@H]7C(=O)OC[C@@H]76)OCO8)CC5)CC3)[C@H]3COC(=O)[C@H]23)OCO4)cc(OC)c1O | 16 | 115 | 7.4 | Active | Active | Dose-dependent effect | – | Active | Active | Active | Active | tde | – | – | – | – | Active
